Measurements published in PubChem BioAssay AID602209 (Southern Research Specialized Biocontainment Screening …, 2012).
Active and inactive are the calls of the source.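 How the source made its calls: active means inhibition of 30% or more at any tested concentration; inactive means the rest.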

Biological target: M17 leucyl aminopeptidase (Plasmodium falciparum 3D7)
Assay: PfM17LAP leucine aminopeptidase inhibitors, dose response, counter-screen for PfM1AAP inhibitor project, biochemical, QFRET, set 2 (AID 602209)
Conditions: recombinant PfM17LAP, H-Leu-NHMec fluorogenic cleavage
How it was run: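 Test system: Recombinant Plasmodium falciparum M17 leucine aminopeptidase enzyme | Amount: Recombinant PfM17LAP enzyme at 5 µg/mL final | Read-out: % inhibition and IC50 via 4-parameter fit | Compound: 100–0.2 µM, 2-fold dilutions | Repeats: Triplicate | Detection: Fluorescence of released NHMec leaving group | Timing: Reaction 90 min, room temperature | Buffer or medium: Tris-HCl pH 7.5 plus CoCl2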

| SMILES | inhibition (at 100 µM (top of the series)) | IC50 [µM] | other results |
| --- | --- | --- | --- |
| CC[C@H](C)[C@H](NC(=O)c1ccc(C(C)(C)C)cc1)C(=O)NCc1ccc(Cl)cc1 | inactive |  |  |
| CC[C@H](C)[C@H](NS(=O)(=O)c1ccc(Br)s1)C(=O)NCc1ccc(Cl)cc1 | inactive |  |  |
| CC[C@H](C)[C@H](NS(=O)(=O)c1ccc(Br)s1)C(=O)NCc1ccc2c(c1)OCO2 | inactive |  |  |
| O=C(NCc1ccc2c(c1)OCO2)C1CCN(S(=O)(=O)c2ccc(Br)s2)CC1 |  | 3.57 |  |
| CC[C@H](C)[C@H](NC(=O)c1ccc(C(C)(C)C)cc1)C(=O)NCc1ccc2c(c1)OCO2 |  |  | inhibition (at 1.56 µM (top of the series)): inactive |

Continued, in another order:

| inhibition (at 100 µM (top of the series)) | IC50 [µM] | SMILES | other results |
| --- | --- | --- | --- |
|  | 38.9 | O=C(NCc1ccc(Cl)cc1)C1CCN(S(=O)(=O)c2ccc(Br)s2)CC1 |  |
|  | 8.81 | O=C(NCc1ccc(F)cc1)C1CCN(S(=O)(=O)c2ccc(Br)s2)CC1 |  |
|  | 3.52 | O=C(NCc1ccccc1)C1CCN(S(=O)(=O)c2ccc(Br)s2)CC1 |  |
